Data set [1] can be described thus: Downregulation of Bcl2 expression in human HCT116 cells after 48 hrs by western blot analysis. It counts as functional, cell-based. The settings on record: HCT-116. The method in brief:
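HCT116 cells treated 48 h with or without compound. Western blots probed for Bax, Bcl-2, cleaved caspase-3 and PARP. Band intensities relative to β-actin by densitometry; means ± SD from three separate experiments.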
On the technique in general: Immunoblotting shows a protein as a band on a membrane.

For data set [2], the system named is Mus musculus. The experiment in a line: Acute toxicity in ICR mouse assessed as death at 240 to 375 mg/kg, ip measured after 2 days. Format: organism-based. The settings on record: in vivo, 48 h. The method in brief:
(§1)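 Female ICR mice, single intraperitoneal injection at 585.9, 468.8, […], 300 or 240 mg/kg, or vehicle control, n = 10 per group. Deaths counted at 1 h, 4 h, daily on days 1-4 and over days 5-14. Eating, drinking, body weight and activity observed for 14 days, with survival (%) taken on day 14. LD50 calculated from mortality.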

In a further data set the target is T1, Histone deacetylase 8 (Homo sapiens, UniProt Q9BY41).
T1 sequence (Q9BY41 whole entry): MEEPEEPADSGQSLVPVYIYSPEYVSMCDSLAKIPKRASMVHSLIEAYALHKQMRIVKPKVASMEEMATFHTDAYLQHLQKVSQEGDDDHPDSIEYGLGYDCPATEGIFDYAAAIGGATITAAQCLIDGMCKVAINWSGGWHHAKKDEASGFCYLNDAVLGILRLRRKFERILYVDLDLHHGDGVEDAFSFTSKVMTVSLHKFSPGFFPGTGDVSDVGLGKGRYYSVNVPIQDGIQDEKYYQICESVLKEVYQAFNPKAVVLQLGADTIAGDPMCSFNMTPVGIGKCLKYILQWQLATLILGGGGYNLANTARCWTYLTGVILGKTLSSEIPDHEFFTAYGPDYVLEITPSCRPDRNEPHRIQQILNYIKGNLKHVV
Description: Inhibition of recombinant human HDAC8 using Boc-Lys (Ac)-AMC as substrate after 60 mins by fluorometric analysis.

Data set [3] relates to Mus musculus. Description: Acute toxicity in ICR mouse assessed as death at 468.8 mg/kg, ip measured after 5 to 14 days. Format: organism-based. The settings on record: in vivo. Put shortly: as §1
In data set [4] the test system is Mus musculus. Description: Toxicity in BALB/c mouse xenografted with human HCT116 cells assessed as body weight change at 90 mg/kg, ip measured twice per week over 22 days. Format: organism-based, HCT-116. The settings on record: in vivo, 528 h. In general terms: A xenograft is tissue or cells of one species grown in another, often human tumour cells in immunodeficient mice.

Data set [5] relates to HCT-116. The experiment in a line: Antiproliferative activity against human HCT116 cells assessed as cell death at 5 uM after 48 hrs by MTT assay. Format: functional, cell-based. Put shortly: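 HCT116 and rat IEC-18 cells incubated 48 h over a 0–5 µM range. Viability measured by MTT and expressed as % of control. GI50 taken from the inhibition curves; three independent experiments.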
(Tetrazolium dyes change colour on reduction, which living cells bring about.)

Data set [6] concerns HCT-116. The experiment in a line: Induction of apoptosis in human HCT116 cells after 48 hrs by annexin V-FITC/propidium iodide staining-based flow cytometric analysis. Format: functional, cell-based. Put shortly: (§2)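 HCT116 cells cultured overnight, then exposed in triplicate for 48 h to 0.1, 1.0 or 5.0 µM, SAHA 5.0 µM or vehicle. Stained with FITC-Annexin V/PI for 15 min at room temperature.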

Data set [7] deals with Histone deacetylase (Homo sapiens) (UniProt Q13547+O15379+Q9UBN7+Q92769+Q9UQL6+Q8WUI4+Q9BY41+Q96DB2+P56524+Q9UKV0+Q969S8). Description: Inhibition of HDAC in human HCT116 cells assessed as increase in acetyl-histone H3 expression after 48 hrs by immunoblotting analysis. The settings on record: HCT-116. It counts as cell-based. The method in brief:
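HCT116 cells treated 48 h with compound, SAHA or vehicle. Lysates probed by immunoblot for acetyl-histone H3 and acetyl-α-tubulin, with β-actin as loading control. Relative levels by densitometric scanning; means ± SD of three experiments.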

The target in data set [8] is Cellular tumor antigen p53 (Homo sapiens) (UniProt P04637). The experiment in a line: Activation of p53 in human HCT116 cell at 0.1 to 5 uM after 12 hrs by western blot analysis. Format: cell-based. The settings on record: HCT-116. The method in brief:
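HCT116 cells exposed 12 h to compound or vehicle, then lysed on ice in PBS with 1% NP-40, 0.5% deoxycholate, 0.1% SDS and protease inhibitors. Up to 50 µg protein run on SDS-PAGE and immunoblotted for phospho-p53 (Ser15), p53 and p21. Bands quantified by densitometry against β-actin; mean ± SD of three experiments.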

Data set [9] is described as follows: Acute toxicity in ICR mouse assessed as survival rate at 468.8 mg/kg, ip measured on day 14. The settings on record: in vivo. It counts as organism-based. Put shortly: as §1
For data set [10], the system named is HCT-116. The experiment in a line: Induction of apoptosis in human HCT116 cells at 5 uM after 48 hrs by annexin V-FITC/propidium iodide staining-based flow cytometric analysis. Format: functional. Put shortly:
as §2

Data set [11] is described as follows: Acute toxicity in ICR mouse assessed as survival rate at 240 mg/kg, ip measured on day 14. The settings on record: in vivo. Format: organism-based. The method in brief: as §1
The test system of data set [12] is HCT-116. The experiment in a line: Induction of apoptosis in human HCT116 cells at 0.1 uM after 48 hrs by annexin V-FITC/propidium iodide staining-based flow cytometric analysis. Format: functional. The method in brief:
as §2

The subject of data set [13] is Mus musculus. The experiment in a line: Acute toxicity in ICR mouse assessed as abnormality in eating at 240 mg/kg, ip measured for 14 days. The settings on record: in vivo, 336 h. Format: organism-based. Put shortly: as §1

What is called IC50 is the point on the concentration scale where inhibition reaches its midpoint.

Calls of active or inactive are those of the source. No cut-off for these calls is given here.

Sequence of Cellular tumor antigen p53 (Homo sapiens) (P04637 whole entry, looked up): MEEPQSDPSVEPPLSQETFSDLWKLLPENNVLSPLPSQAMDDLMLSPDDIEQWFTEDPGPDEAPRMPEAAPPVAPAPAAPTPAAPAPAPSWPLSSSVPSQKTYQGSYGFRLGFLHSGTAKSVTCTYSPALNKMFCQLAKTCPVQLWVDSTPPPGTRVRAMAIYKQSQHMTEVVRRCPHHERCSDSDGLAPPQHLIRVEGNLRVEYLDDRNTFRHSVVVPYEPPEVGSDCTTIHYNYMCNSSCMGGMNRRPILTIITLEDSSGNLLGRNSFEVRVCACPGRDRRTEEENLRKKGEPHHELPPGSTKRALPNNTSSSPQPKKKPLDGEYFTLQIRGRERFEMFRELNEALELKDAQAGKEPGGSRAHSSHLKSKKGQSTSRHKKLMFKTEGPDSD

For the molecule `COc1ccc(-c2nc(NC(=O)NCCCC(=O)NO)cc3c2[nH]c2ccccc23)cc1`, the Activity entry in [1] is “Dose-dependent effect”; with Mus musculus [2] it was “Non-toxic”; with Mus musculus [3], “Non-toxic”; with Mus musculus [4], “Non-toxic”; in the data set with HCT-116 [6], “Dose-dependent effect”; in the data set on HCT-116 [10], 73.9%. For the same molecule, the Activity with HCT-116 [12] was 21.6%; with Mus musculus [13], “Non-toxic”. The IC50 at Histone deacetylase 8 was 160 nM. Further, the result (with HCT-116 [5]; in [8]) was Active. For the same molecule, the inhibition entry in data set [7] was “Dose-dependent effect”. In addition, the figures for the survival at 14 day in data set [9] and in data set [11] were 50% and 100%, respectively.

Values taken from ChEMBL document CHEMBL3745678, “Novel β-Carboline/Hydroxamic Acid Hybrids Targeting Both Histone Deacetylase and DNA Display High Anticancer Activity via Regulation of the p53 Signaling Pathway” (J Med Chem, 2015).
